The text below walks through data of ChEMBL document CHEMBL1146498, “Excisanin H, a novel cytotoxic 14,20-epoxy-ent-kaurene diterpenoid, and three new ent-kaurene diterpenoids from Rabdosia excisa” (J Nat Prod, 2004).

≈ marks a conversion by molar mass, not a printed value.

The experiment concerns P388. Description: Cytotoxicity against mouse P388 cells. The format is functional, cell-based. The essentials: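 In vitro assay on P388 murine leukemia cells; cytotoxic activity expressed as IC50, reported in μg/mL.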

Compound `C=C1C(=O)[C@]23[C@H](O)C[C@@H]4C(C)(C)CC[C@H](O)[C@]45CO[C@]2(O)[C@H]1CC[C@@H]53` [EXCISANIN H] gave an IC50 of 0.96 µg/mL (≈ 2.76 µM).

As for `C=C1C(=O)[C@@]23[C@H](O)C[C@@H]4[C@@](C)(CO)CC[C@H](O)[C@@]4(C)[C@@H]2CC[C@@H]1[C@H]3O`, inhibition was half-maximal at 0.92 µg/mL (≈ 2.63 µM) (IC50). Take `C=C1C(=O)[C@@]23[C@H](O)C[C@@H]4[C@@](C)(COC(C)=O)CC[C@H](O)[C@@]4(C)[C@@H]2CC[C@@H]1[C@H]3O`: the midpoint of inhibition, the IC50, lay at 0.72 µg/mL (≈ 1.83 µM). The compound `C=C1C(=O)[C@@]23[C@H](O)C[C@@H]4C(C)(C)CC[C@H](O)[C@@]4(CO)[C@@H]2C[C@H](O)[C@@H]1[C@H]3O` [RABDOSERRIN B] displayed a concentration for half-maximal inhibition (IC50) of 1.01 µg/mL (≈ 2.76 µM). The compound `C=C1C(=O)[C@@]23[C@H](O)C[C@@H]4[C@@](C)(CO)CCC[C@@]4(C)[C@@H]2C[C@H](O)[C@@H]1[C@H]3O` [RABDOKUNMIN C] had an IC50 of 1.06 µg/mL (≈ 3.02 µM). With `C=C1C(=O)[C@@]23[C@H](O)C[C@@H]4C(C)(C)CC[C@H](O)[C@@]4(C)[C@@H]2C[C@H](OC(C)=O)[C@@H]1[C@H]3O` [EXCISANIN B] the figure was 0.63 µg/mL (≈ 1.61 µM); with `C=C1C(=O)[C@@]23[C@H](O)C[C@@H]4C(C)(C)CC[C@H](O)[C@@]4(C)[C@@H]2CC[C@@H]1[C@H]3O` [KAMEBANIN], 0.69 µg/mL (≈ 2.06 µM); with `C=C1C(=O)[C@@]23[C@H](O)C[C@@H]4C(C)(C)CC[C@H](O)[C@@]4(CO)[C@@H]2CC[C@@H]1[C@H]3O` [KAMEBAKAURIN], 0.82 µg/mL (≈ 2.34 µM).

Turning to `C=C1C(=O)[C@@]23[C@H](O)C[C@@H]4C(C)(C)CC[C@H](O)[C@@]4(C)[C@@H]2C[C@H](O)[C@@H]1[C@H]3O` [EXCISANIN A], the IC50 was 1.11 µg/mL (≈ 3.17 µM). The compound `C=C1C(=O)[C@@]23[C@H](O)C[C@@H]4C(C)(C)CCC[C@@]4(CO)[C@@H]2C[C@H](O)[C@@H]1[C@H]3O` [EXCISANIN I] showed an IC50 of 0.87 µg/mL (≈ 2.48 µM). For `C=C1C(=O)[C@@]23[C@H](O)C[C@@H]4C(C)(C)CC[C@H](O)[C@@]4(COC(C)=O)[C@@H]2CC[C@@H]1[C@H]3O` [HENRYIN], the IC50 turned out to be 0.58 µg/mL (≈ 1.48 µM). `C=C1C(=O)[C@@]23[C@H](O)C[C@@H]4[C@@](C)(CO)CCC[C@@]4(CO)[C@@H]2CC[C@@H]1[C@H]3O` [EXCISANIN J] had a 50% inhibitory concentration (IC50) of 0.92 µg/mL (≈ 2.63 µM). The compound `C=C1C(=O)[C@@]23[C@@H](CC[C@@H]1[C@H]2O)[C@@]12C(=O)O[C@@H]3C[C@@H]1C(C)(C)CC[C@@H]2O` showed an IC50 of 0.77 µg/mL (≈ 2.22 µM). In turn, `C=C1C(=O)[C@]23[C@H](O)[C@H]1CC[C@H]2[C@@]12CO[C@@]3(O)C[C@@H]1C(C)(C)CC[C@@H]2O` [MEGATHYRIN A] gave a half-inhibitory concentration (IC50) of 0.77 µg/mL (≈ 2.21 µM).

A word on the IC50: it is the midpoint of a concentration-inhibition curve. Low values mean greater potency, high ones weaker potency.
